Compound activity as filed in PubChem.
An excerpt weighted towards active compounds, which were near 11% of everything screened.
M1 antagonist: M1 muscarinic receptor (rat) antagonism. CHO-M1 cells, Fluo-4 calcium, ACh EC80 antagonist mode; active compounds read low. B-score at 10 µM. P08482. AID 628. actives 3.4% (n = 64,000);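 active = calcium fluorescence response, raw or row-and-column corrected B-score, differing from the plate sample mean either way at a set confidence level, mostly lower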
S1P3 ag: agonists of human S1P3 receptor; actives 0.1% (n = 60,000); S1P3 NFAT-BLA reporter cells, agonism, FRET ratio; relative to 1 µM S1P, basal subtracted; AID 373; activation, % at 4.5 µM; Q99500;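 active = activation above the screen-wide mean plus 3 SD, cut at about 4.5% in these data, passing the limit was not always enough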
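Measure – % activation relative to 1 µM S1P (100%), per plate · System – stable CHO line with human S1P3, Gα16, NFAT-BLA reporter · Timing – cells plated overnight, compound 4 h 37 °C, substrate 2 h RT · Technique – fluorescent BLA substrate, ex 405 nm, em 460/535 nm ratio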
D1 allo mod: D1 dopamine receptor (human) allosteric modulation; P21728; HEK293 D1, CRE-luciferase, dopamine EC30 potentiation; actives deviate in either direction; B-score at 10 µM; actives 5.9% (n = 58,000); AID 641;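 active = luminescence count or its row- and column-corrected plate score outside the 99.7% band of the plate's sample wells, on either side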
S1P1 ag-PAM: S1P1 (human) agonism or agonism potentiation; AID 449; activation, % at 9.5 µM; actives 0.57% (n = 56,000); S1P1 CRE-bla cells, forskolin, beta-lactamase FRET, potentiator mode; S1P1 agonist co-added at EC20, 2 nM; 100% = saturating reference agonist, 0% = basal; P21453;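 active = activation above a cutoff set at the mean activation of all tested compounds plus 3 SD, cut at about 54% in these data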;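 note: forskolin at 4 µM as EC80 and the EC20 agonist is SEW2871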
M1 ag: activates the M1 muscarinic receptor; CHO-M1 cells, Fluo-4 calcium fluorescence, agonist mode; active compounds read high; B-score at 10 µM; actives 3% (n = 64,000);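 active = fluorescence rise, raw or as B-score row- and column-corrected plate score, outside the 99.7% band of its plate's samples, either direction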
M1 agonist conf: rat M1 muscarinic agonism, confirmation | fluorescence change (max-min) at 10 µM | shares compounds with M1 ag | actives 19% (n = 1,700) | CHO-M1 cells, Fluo-4 calcium fluorescence, agonist mode; actives lie on both sides;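 active = fluorescence change differs from the solvent-only DMSO control mean at a set confidence level in both duplicate runs; inconclusive = differs from solvent-only control mean in just one of two runs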;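 note: an EC20 dose of acetylcholine follows compound addition during the same imaging run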
M4 ag counter: counter-screen for M1 agonists: activity at rat M4 receptor; AID 1741; CHO M4/Gqi5 cells, Fluo-4 calcium fluorescence, agonist mode; actives lie on both sides; actives 9% (n = 1,700); fluorescence change (max-min) at 10 µM; shares compounds with M1 ag;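 active = fluorescence change differing from the plate's solvent-only control wells at 99.7% confidence in both duplicates, whether higher or lower; inconclusive = differs from solvent controls in only one of two duplicates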
Target sequence (P08485 whole entry, looked up): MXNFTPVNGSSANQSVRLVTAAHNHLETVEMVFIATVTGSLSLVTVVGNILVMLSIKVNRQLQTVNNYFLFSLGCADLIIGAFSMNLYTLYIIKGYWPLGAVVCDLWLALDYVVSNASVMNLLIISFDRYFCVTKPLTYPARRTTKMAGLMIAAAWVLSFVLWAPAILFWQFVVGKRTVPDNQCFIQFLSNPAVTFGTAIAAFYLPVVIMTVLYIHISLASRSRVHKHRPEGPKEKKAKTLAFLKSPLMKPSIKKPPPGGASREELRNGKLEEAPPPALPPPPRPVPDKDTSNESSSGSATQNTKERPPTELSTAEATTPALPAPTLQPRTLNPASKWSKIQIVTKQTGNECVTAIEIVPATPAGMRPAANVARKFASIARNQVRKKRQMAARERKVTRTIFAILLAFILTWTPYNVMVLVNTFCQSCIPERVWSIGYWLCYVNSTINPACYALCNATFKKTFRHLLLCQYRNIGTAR
Of the large screens only hits and unclear results are named; the others gave an inactive call (follow-up assays come after a bar, where shown).

O=C(c1nc2nc(-c3ccccc3)cc(C(F)(F)F)n2n1)N1CCOCC1	none (no result: D1 allo mod)
Cc1cc(C)nc(SCC(=O)N2CCC(C(N)=O)CC2)n1	M1 ag 2.67 | M1 agonist conf inconclusive | M4 ag counter inactive
CCOc1ccc(Nc2ncnc3c2cnn3-c2ccccc2)cc1	M1 ag 3.17 | M1 agonist conf inactive | M4 ag counter inconclusive
CCc1ccc(C2C3=C(CC(C)(C)CC3=O)Nc3c2c(=O)[nH]c2nc(C)nn32)cc1 (centres undefined)	none
COc1ccc(C2C3=C(CC(C)(C)CC3=O)Nc3c2c(=O)[nH]c(=O)n3Cc2ccccc2)cc1OC (centres undefined)	M1 ag 9.85 | M1 agonist conf inactive | M4 ag counter inactive
CCCCCn1c(=N)n(CC(O)COc2ccccc2OC)c2ccccc21 (centres undefined)	D1 allo mod -5.83, M1 ag 3.08 | M1 agonist conf inactive | M4 ag counter inactive
O=C(CSc1ccc2nnc(-c3ccccc3)n2n1)N1CCCCC1	none
COc1ccc(C(c2nnnn2Cc2cccs2)N2CCN(c3ccc(F)cc3)CC2)cc1OC (centres undefined)	none
COC(=O)CCC(=O)Nc1ccc(NC(C)=O)cc1	M1 ag 5.51 | M1 agonist conf inactive | M4 ag counter inactive
O=C1c2ccccc2N2C(=O)c3ccccc3C2N1Cc1ccco1 (centres undefined)	M1 ag 5.3 (no result: S1P3 ag, S1P1 ag-PAM) | M1 agonist conf inactive | M4 ag counter inactive
Cc1cc(NC(=O)CN2CCN(c3ccccc3F)CC2)nc2c1c(=O)oc1ccccc12	none
COCC(C)NC(=O)NC1(C(F)(F)F)Oc2ccc(Cl)cc2O1 (centres undefined)	M1 ag 6.4 (no result: S1P3 ag, S1P1 ag-PAM) | M1 agonist conf inconclusive | M4 ag counter inactive
COc1cccc(N2CCN(Cc3nc(N)nc(Nc4ccccc4)n3)CC2)c1	M1 ag 6.27 | M1 agonist conf inactive | M4 ag counter inactive
CCOc1ccc(NC(=O)Nc2ccc3nccnc3c2)cc1	M1 ag 9.64 | M1 agonist conf inactive | M4 ag counter inactive
Cn1c(C(=O)N2CCc3ccccc3C2)cc2c(=O)n3ccccc3nc21	none
O=C(Nc1ccc(N2CCOCC2)cc1)C1CCCN(S(=O)(=O)c2cccc(C(F)(F)F)c2)C1 (centres undefined)	none
Cc1ccc(-c2nc3cc(N)ccc3o2)cc1	D1 allo mod -3.72, M1 ag 2.41 | M1 agonist conf inactive | M4 ag counter inactive
CCOC(=O)c1cccc(Nc2nc(C)cc(C)n2)c1	none
COC(=O)c1cc(Br)c(=O)n(Cc2ccc(OC)c(OC)c2)c1	none (no result: D1 allo mod)
Cc1nnc(N2C(=O)c3oc4ccccc4c(=O)c3C2c2ccco2)s1 (centres undefined)	M1 ag 3.03 | M1 agonist conf inconclusive | M4 ag counter inactive
CC1CCN(c2nc3c(c(=O)[nH]c(=O)n3C)n2CCSc2nc3ccccc3o2)CC1	none
O=S(=O)(c1cccc(S(=O)(=O)N2CCC(N3CCCCC3)CC2)c1)N1CCOCC1	M1 ag 5.89 (no result: S1P3 ag, S1P1 ag-PAM) | M1 agonist conf inactive | M4 ag counter inactive
O=C(CSCC(=O)N1CCCCC1)Nc1nc(-c2ccc(Cl)s2)cs1	M1 ag 4.8 (no result: D1 allo mod) | M1 agonist conf inconclusive | M4 ag counter inactive
C/C(=C\C(=O)c1ccc(C)cc1)Nc1cccc(O)c1	none
O=C(CCSc1nnnn1-c1ccccc1)N1CCOCC1	none (no result: S1P3 ag, S1P1 ag-PAM)
COc1ccccc1OCc1ccc(C(=O)n2nc(C)c(Cl)c2C)o1	none
O=C(Nc1nc(-c2cc3ccccc3oc2=O)cs1)c1ccco1	M1 ag 1.6 (no result: D1 allo mod) | M1 agonist conf inactive | M4 ag counter inactive
COC(=O)c1cccc(S(=O)(=O)N2CCCCC2)c1	none
Nc1nnc(SCc2cccc(C(F)(F)F)c2)s1	M1 ag 1.63 | M1 agonist conf inactive | M4 ag counter inconclusive
COc1ccc(CC(C(=O)Nc2cccc(F)c2)c2nn[nH]n2)c(OC)c1 (centres undefined)	none (no result: D1 allo mod)
CCOC(=O)N1CCN(C(=O)CCC(=O)N2CCOc3ccc(C)cc32)CC1	none
Cc1nc2[nH]c(=O)c3c(n2n1)NC1=C(C(=O)CC(C)(C)C1)C3c1ccc(F)cc1 (centres undefined)	M1 ag 3.84 | M1 agonist conf inactive | M4 ag counter inactive
Cc1ccc(-c2csc(NC(=O)c3cccc(S(=O)(=O)N4CCN(C)CC4)c3)n2)cc1	none (no result: S1P3 ag, S1P1 ag-PAM)
